Assay results from paper PMC7253076 (Cell chemical biology, 2019).
“And” between values parts separate entries of the source, which are not always exact repeats. Equal values may be shown once.

Tests used:
[1] = tested on: SOD1^G93A mutant rats; conditions: late-stage SOD1^G93A mutant rats; ref Trias et al., 2016; cited from earlier work
[2] = tested on: mouse stem cell-derived motor neurons; conditions: CPA-treated; ref Thams et al., 2019; cited from earlier work
[3] = ref Tang et al., 2012; cited from earlier work
[4] = tested on: CPA-treated motor neurons; assay: CPA-treated motor neurons, PKC/ABL inhibitors; format: cell-based; conditions: data not shown
[5] = target: HGK (Homo sapiens, UniProt O95819); assay: Cell-free radiolabeled ATP kinase assay; format: biochemical
Procedure, shortened: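 Recombinant HGK and substrate with test compound in radiometric HotSpot assay at 25°C: ATP plus 33P-ATP at 10 μM final, 120 min, then spotted on P81 filter paper and washed. IC50 from 10 concentrations, 0.0002–0.1 μM in 2-fold steps. Otherwise single concentrations were used; the 371-kinase panel was run at 0.1 μM. Activity is % remaining versus DMSO alone.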

[6] = target: MLK3 (Homo sapiens, UniProt Q16584); assay: Cell-free radiolabeled ATP kinase assay; format: biochemical; conditions: for activity at MLK3: single concentration, cell-free
[7] = target: MLK1 (Homo sapiens, UniProt P80192); assay: Cell-free radiolabeled ATP kinase assay; format: biochemical; conditions: single concentration
Procedure, shortened: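 MLK1 radiometric HotSpot assay: recombinant kinase and substrate at 25°C with ATP plus 33P-ATP at 10 μM final, 120 min, spotted on P81 paper and washed. Single-dose panel run at 0.1 μM; IC50 series for MLK1 spanned 0.002–1 μM in 2-fold steps. Read-out is % remaining activity versus DMSO.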

[8] = tested on: TNFα release in LPS-stimulated mouse N9 microglial cells; assay: TNFα ELISA in LPS-stimulated N9 microglia; format: cell-based; conditions: for EC50: Mus musculus, N9, 24 h, read-out: EC50 for decrease of TNFα secretion
Procedure, shortened: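 N9 mouse microglia were plated at 8000 cells/well on gelatin in DMEM/10% FBS. At 24 h, cells were treated with LPS (E. coli O111:B4) plus test compound at stated concentrations. 24 h later, medium TNFα was measured by ELISA (A450, 540 nm correction). Viability of remaining cells was checked by AlamarBlue, 4 h at 37°C. n = 2 wells; means ± SEM.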

[9] = tested on: human stem-cell-derived motor neurons carrying the ALS-causing SOD1^A4V mutation; assay: Motor neuron CPA survival assay, SOD1^A4V ALS motor neurons
[10] = In vivo pharmacokinetics, IP injection or oral gavage; design: species or system mouse; conditions: for Brain AUC / Brain mean Cmax / Kp at 3 h / Cmax: mouse; for Brain AUC / Brain mean Cmax: ± SEM; for Kp at 3 h / Cmax: male, B6SJLF1/J; for Kp at 3 h: brain and plasma; for Cmax: plasma
Procedure, shortened: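 Dosing solution: DMSO stock diluted to 2 mg/mL in 40% PEG-400 plus 55% of a 20% hydroxypropyl-β-cyclodextrin solution. Given at 10 mg/kg IP or by oral gavage to 8-week-old male wild-type B6SJLF1/J mice, n = 3 per route per time point. At 15 min, 3, 8 or 24 h: trunk blood (EDTA 50 mM final, plasma) and fresh brain taken. Analysed by LC-MS against calibration curves; means ± SEM.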

[11] = tested on: JNK pathway; assay: Western blots of JNK pathway in CPA-treated motor neurons; format: cell-based, mouse; conditions: western blot
Procedure, shortened: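 Day-6 embryoid bodies from mouse ES cells (HB9::GFP reporter, human SOD1 transgene; RA 1 μM + SAG 0.5 μM) were given CPA 10 μM plus test compound 0.5 μM for 4 h, then lysed in HEPES/Triton/SDS buffer. Immunoblots used phospho-JNK (Thr183/Tyr185), phospho-c-Jun (Ser63), phospho-MKK4 (Ser257), total proteins and cleaved caspase 3 at 1:1000, with GAPDH at 1:3000. Signals normalised to GAPDH, phospho to total, and expressed as % of CPA; n = 2 differentiations; unpaired two-tailed t-tests.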

[12] = tested on: motor neurons differentiated from human induced pluripotent stem cells derived from a healthy patient; assay: Motor neuron CPA survival assay, healthy-patient iPSC-derived motor neurons; format: cell-based; conditions: CPA-treated healthy human motor neurons, 72 h
[13] = tested on: kinases assayed in cell-free conditions; assay: Kinase selectivity score from published cell-free panels; format: biochemical
[14] = tested on: HGK; conditions: 1 μM; ref Goodfellow et al., 2013; cited from earlier work
[15] = ref Goodfellow et al. (2013); cited from earlier work
[16] = tested on: HIV-mediated microgliosis in the brain; conditions: mice, ref Marker et al. (2013), cited from earlier work
[17] = CPA-treated SOD1^A4V motor neurons
[18] = CPA 10 μM + compound 0.5 μM, 4 h

Sequence of HGK (Homo sapiens, UniProt O95819) (O95819 whole entry): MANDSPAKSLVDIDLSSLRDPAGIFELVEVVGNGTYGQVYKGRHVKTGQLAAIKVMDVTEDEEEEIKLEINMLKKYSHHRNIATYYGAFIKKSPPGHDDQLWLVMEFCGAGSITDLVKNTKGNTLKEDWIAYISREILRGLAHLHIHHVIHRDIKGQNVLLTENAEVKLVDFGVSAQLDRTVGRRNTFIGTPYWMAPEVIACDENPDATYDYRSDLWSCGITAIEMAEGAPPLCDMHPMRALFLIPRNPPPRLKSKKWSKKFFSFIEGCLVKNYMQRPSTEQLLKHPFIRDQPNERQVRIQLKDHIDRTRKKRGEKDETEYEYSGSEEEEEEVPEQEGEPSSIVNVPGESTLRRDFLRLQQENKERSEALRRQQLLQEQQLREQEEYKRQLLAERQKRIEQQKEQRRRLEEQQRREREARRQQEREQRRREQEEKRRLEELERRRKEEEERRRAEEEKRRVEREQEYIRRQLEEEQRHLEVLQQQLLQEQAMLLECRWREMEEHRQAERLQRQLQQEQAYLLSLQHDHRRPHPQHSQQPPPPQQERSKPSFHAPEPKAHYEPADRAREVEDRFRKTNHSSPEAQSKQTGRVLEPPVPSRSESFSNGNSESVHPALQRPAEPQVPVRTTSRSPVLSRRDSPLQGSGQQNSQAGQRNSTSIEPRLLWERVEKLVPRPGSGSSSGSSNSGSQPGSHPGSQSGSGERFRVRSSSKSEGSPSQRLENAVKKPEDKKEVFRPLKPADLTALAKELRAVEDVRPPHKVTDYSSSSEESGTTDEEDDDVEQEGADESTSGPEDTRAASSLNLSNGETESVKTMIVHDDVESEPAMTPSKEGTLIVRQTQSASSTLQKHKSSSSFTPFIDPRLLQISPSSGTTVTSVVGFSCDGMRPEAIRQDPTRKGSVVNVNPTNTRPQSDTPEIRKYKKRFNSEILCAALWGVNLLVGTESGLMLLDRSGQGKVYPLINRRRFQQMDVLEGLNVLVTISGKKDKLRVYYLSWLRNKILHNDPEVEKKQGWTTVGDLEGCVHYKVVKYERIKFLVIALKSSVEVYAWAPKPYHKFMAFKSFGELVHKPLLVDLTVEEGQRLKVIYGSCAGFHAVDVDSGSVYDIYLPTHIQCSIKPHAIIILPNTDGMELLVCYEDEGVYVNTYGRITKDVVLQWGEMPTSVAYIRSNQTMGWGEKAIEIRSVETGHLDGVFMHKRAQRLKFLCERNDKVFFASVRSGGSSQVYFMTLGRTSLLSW
Sequence of MLK3 (Q16584 whole entry): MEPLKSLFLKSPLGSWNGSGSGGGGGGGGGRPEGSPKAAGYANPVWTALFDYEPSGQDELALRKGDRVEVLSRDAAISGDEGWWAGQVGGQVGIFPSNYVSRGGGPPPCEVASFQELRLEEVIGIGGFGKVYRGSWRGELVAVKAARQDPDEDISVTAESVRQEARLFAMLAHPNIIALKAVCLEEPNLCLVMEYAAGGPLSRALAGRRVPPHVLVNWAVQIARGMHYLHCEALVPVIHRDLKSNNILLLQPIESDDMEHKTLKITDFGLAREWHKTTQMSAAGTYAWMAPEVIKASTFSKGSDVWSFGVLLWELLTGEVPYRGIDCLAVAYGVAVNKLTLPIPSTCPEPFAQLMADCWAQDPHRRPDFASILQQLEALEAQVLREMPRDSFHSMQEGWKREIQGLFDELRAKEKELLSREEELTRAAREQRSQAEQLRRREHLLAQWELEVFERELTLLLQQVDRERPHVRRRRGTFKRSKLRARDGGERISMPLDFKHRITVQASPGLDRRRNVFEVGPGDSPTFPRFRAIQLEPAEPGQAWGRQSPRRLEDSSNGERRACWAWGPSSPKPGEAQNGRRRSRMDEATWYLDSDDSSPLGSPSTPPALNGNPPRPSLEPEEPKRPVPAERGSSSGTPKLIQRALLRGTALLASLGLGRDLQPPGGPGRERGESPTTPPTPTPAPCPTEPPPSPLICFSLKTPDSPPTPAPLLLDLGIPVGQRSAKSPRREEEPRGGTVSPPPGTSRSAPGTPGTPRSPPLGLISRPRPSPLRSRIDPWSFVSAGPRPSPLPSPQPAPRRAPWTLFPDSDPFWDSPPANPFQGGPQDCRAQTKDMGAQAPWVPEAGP
Sequence of MLK1 (P80192 whole entry): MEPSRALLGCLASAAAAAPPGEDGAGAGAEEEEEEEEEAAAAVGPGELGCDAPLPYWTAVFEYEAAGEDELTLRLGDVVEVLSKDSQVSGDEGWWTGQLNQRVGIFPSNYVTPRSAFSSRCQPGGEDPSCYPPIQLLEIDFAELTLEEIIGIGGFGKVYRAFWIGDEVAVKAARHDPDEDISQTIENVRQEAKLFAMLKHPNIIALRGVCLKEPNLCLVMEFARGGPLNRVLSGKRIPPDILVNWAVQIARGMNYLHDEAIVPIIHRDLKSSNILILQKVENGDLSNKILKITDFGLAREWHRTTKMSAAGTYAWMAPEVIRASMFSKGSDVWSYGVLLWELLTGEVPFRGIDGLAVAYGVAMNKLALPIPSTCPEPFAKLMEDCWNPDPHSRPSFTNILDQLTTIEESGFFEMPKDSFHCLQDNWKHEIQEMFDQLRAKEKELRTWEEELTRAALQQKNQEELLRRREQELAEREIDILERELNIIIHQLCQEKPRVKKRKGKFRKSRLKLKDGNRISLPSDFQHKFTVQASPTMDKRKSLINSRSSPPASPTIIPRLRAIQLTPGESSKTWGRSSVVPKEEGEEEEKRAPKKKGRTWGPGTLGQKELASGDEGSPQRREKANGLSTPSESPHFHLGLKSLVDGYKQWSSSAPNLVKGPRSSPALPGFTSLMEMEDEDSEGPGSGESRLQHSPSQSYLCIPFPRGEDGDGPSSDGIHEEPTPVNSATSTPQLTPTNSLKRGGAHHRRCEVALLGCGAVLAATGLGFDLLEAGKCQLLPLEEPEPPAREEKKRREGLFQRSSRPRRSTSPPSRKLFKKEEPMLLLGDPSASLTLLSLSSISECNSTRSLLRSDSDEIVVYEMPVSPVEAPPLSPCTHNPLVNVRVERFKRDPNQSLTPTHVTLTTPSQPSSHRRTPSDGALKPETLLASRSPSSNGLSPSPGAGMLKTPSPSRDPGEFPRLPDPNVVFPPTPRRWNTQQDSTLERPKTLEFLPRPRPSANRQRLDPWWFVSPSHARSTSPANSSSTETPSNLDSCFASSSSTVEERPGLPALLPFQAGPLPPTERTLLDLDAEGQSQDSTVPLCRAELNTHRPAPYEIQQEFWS

In the case of `Cc1ccc(NC(=O)c2ccc(CN3CCN(C)CC3)cc2)cc1Nc1nc(-c2cccnc2)cs1` [masitinib], the “effect on microgliosis and disease progression” value [1] is given as “attenuate microgliosis and slow disease progression”.

For `CCN(CC)CCNC(=O)c1c(C)[nH]c(/C=C2\C(=O)Nc3ccc(F)cc32)c1C` [sunitinib], the “protection of motor neurons from ER stress” value [2] is listed as “protect motor neurons from ER stress” and the blood-brain barrier crossing [3] is listed as “does not readily cross the blood-brain barrier”.

With `COc1cc(Nc2c(C#N)cnc3cc(OCCCN4CCN(C)CC4)c(OC)cc23)c(Cl)cc1Cl` [bosutinib] the “protection of CPA-treated motor neurons” value [4] was “mildly protective”.

With `CN1CC2CCC(C1)N2Cc1ccc(-c2cnc3[nH]cc(-c4cccc5[nH]ncc45)c3c2)cc1` [12e, 4-(5-(4-((3-Methyl-3,8-diazabicyclo[3.2.1]octan-8-yl)methyl)phenyl)-1H-pyrrolo[2,3-b]pyridin-3-yl)-1H-indazole] the “inhibition of HGK activity” value ([5]; single concentration, cell-free) was “strongly inhibited HGK activity”, the “activity at MLK3” value [6] was “little activity at MLK3” and the “inhibition of MLK1” value [7] was “inability to inhibit MLK3 and MLK1”. The “effect on TNFα release at 0.5 μM” value ([8]; 0.5 μM, LPS-stimulated N9 microglia) was “did not inhibit TNFα release”, the “effect on TNFα levels” value ([8]; LPS-stimulated N9 microglia) was “did not significantly decrease TNFα levels” and the “neuroprotection in CPA survival assay” value [9, 17] was “highly neuroprotective”.

With `OCCN1CCN(Cc2ccc(-c3cnc4[nH]cc(-c5cccc(Cl)c5)c4c3)cc2)CC1` [Prostetin/12k, 2-(4-(4-(3-(3-Chlorophenyl)-1H-pyrrolo[2,3-b]pyridin-5-yl)benzyl)piperazin-1-yl)ethan-1-ol] the IC50 [5] was 0.3 nM, the “activity at MLK3” value [6] was “slightly decreased inhibition of MLK3” and the “Brain AUC” value ([10]; 10 mg/kg IP) was 11570 (±1655) μg/L•h. For the same molecule, the “Brain mean Cmax” value ([10]; 10 mg/kg IP) was 1162 (±91.99) μg/kg, the “Brain AUC” value ([10]; 10 mg/kg OG) was 8429 (±1458) μg/L•h and the “Brain mean Cmax” value ([10]; 10 mg/kg OG) was 658.9 (±257.7) μg/kg. The “brain Cmax” value ([10]; IP-injected animals, 10 mg/kg) was 1162 ng/g and 2.60 μM, the Kp at 3 h ([10]; ip, 10 mg/kg) was 3 and the Kp at 3 h ([10]; oral, 10 mg/kg) was 3.3. For the same molecule, the Cmax ([10]; ip, 10 mg/kg) was 454 ng/mL, the Cmax ([10]; po, 10 mg/kg) was 184 ng/mL and the “concentrations that significantly attenuated TNFα release” value ([8]; LPS-stimulated N9 microglia) was ≥ 0.5 µM. For the same molecule, the EC50 [8] was ~470 nM, the “potency relative to compound 1 (fold less potent)” value ([8]; suppression of TNFα release) was ~ 5 x and the “inhibition of JNK pathway components” value ([11]; Fig. S2) was “effectively inhibit the same JNK pathway components as compound 1”. For the same molecule, the “concentration at which maximum efficacy (Emax) was observed” value [9, 17] was 0.5 µM and the EC50 ([9]; Homo sapiens, Neuron, 72 h, read-out: EC50 in motor neuron survival assay) was 100 nM.

For `CS(=O)(=O)O.Cn1cc(C2=C(c3cn(CCCSC(=N)N)c4ccccc34)C(=O)NC2=O)c2ccccc21` [Ro-318220 mesylate], the “protection of CPA-treated motor neurons” value [4] was “mildly protective”.

With `Nc1ncc(C(=O)NC2CN(C(=O)C3CC3)C2)c2ccc(-c3cccc(F)c3)nc12` [GNE-495] the “rescue of CPA toxicity / neuroprotection” value [12] was “neuroprotective” and the “selectivity score (kinases with <20% activity remaining / total kinases assayed)” value ([13]; 1 μM, cell-free, calculated from published data, ref Ndubaku et al., 2015) was 0.01.

With `CN1CCN(Cc2ccc(-c3cnc4[nH]cc(-c5ccc6[nH]ccc6c5)c4c3)cc2)CC1` [compound 1, 3-(1H-Indol-5-yl)-5-(4-((4-methylpiperazin-1-yl)methyl)phenyl)-1H-pyrrolo[2,3-b]pyridine, reference compound] the “rescue of CPA toxicity / neuroprotection” value [12] was “neuroprotective”, the IC50 [5] was 5.93 nM and the IC50 [6] was 18.6 nM. For the same molecule, the “Brain AUC” value ([10]; 10 mg/kg IP) was 1568 (±147.1) μg/L•h, the “Brain mean Cmax” value ([10]; 10 mg/kg IP) was 208.8 (±10.21) μg/kg and the “Brain AUC” value ([10]; 10 mg/kg OG) was 567.2 (±110.5) μg/L•h. The “Brain mean Cmax” value ([10]; 10 mg/kg OG) was 83.35 (±21.40) μg/kg, the Kp at 3 h ([10]; ip, 10 mg/kg) was 0.23 and the Kp at 3 h ([10]; oral, 10 mg/kg) was 0.19. The Cmax ([10]; ip, 10 mg/kg) was 972 ng/mL, the Cmax ([10]; po, 10 mg/kg) was 476 ng/mL and the EC50 [8] was 200 nM. For the same molecule, the “JNK activation (phospho-JNK Thr183/Tyr185) compared to CPA alone” value [11, 18] was “significantly decreased JNK activation”, the “phosphorylation of MKK4 at Ser257” value [11, 18] was “attenuated the phosphorylation” and the “selectivity score (kinases with <20% activity remaining / total kinases assayed)” value ([13]; similar conditions, based on data from ref Goodfellow et al. (2013)) was 0.36. The “inhibition of HGK activity” value [14] was > 99%, the “bioavailability (%F) as measured in the plasma” value [15] was 41 and the “effect on HIV-mediated microgliosis in the brain” value ([16]; IP 10 mg/kg twice a day for 28 days) was “attenuate Human Immunodeficiency Virus (HIV)-mediated microgliosis”. The “tolerability over long-term dosing” value [16] was “well-tolerated”, the “maximum motor neuron survival compared to untreated controls” value ([9]; CPA 33 μM, 72 h, CPA alone ~10%) was 102% and the “concentration at which maximum efficacy (Emax) was observed” value [9, 17] was 1 µM.
